We go through 7 compounds from ChEMBL document CHEMBL1126625, “7-Azetidinylquinolones as antibacterial agents. Synthesis and structure-activity relationships” (J Med Chem, 1993).

Values after ≈ are worked out from the molar mass of the structure shown.

A word on the MIC: it is the least concentration at which growth counts as inhibited. A high value points to a need for much substance. For orientation: ED50 means the midpoint of the dose-response relation. Read a high ED50 as a need for a large dose. What is called AUC is concentration integrated over time. A high value points to high exposure.

In one series the test system is Proteus vulgaris. Briefly: Minimum inhibitory concentration (MIC) preventing growth of Proteus vulgaris. The series is classed as functional.
The next series has as its system Bacillus subtilis. Description: Minimum inhibitory concentration (MIC) preventing growth of Bacillus subtilis. The series is classed as functional.
The test system of series [1] is Pseudomonas aeruginosa. Description: Efficacy on systemic infections after oral administration in mice was determined against Pseudomonas aeruginosa HS-116. The series is classed as functional. The procedure, abridged:
(§1)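 Mouse protection test using 4 groups of 10 mice. Mice were infected intraperitoneally with a bacterial suspension slightly above LD100. A single oral dose was given immediately after infection, with four doses, one per group, chosen from in vitro activity. Survival was scored after one week, and ED50 (total mg/kg protecting 50% of mice) was interpolated from group survival rates.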

In series [2] the test system is Staphylococcus aureus. Briefly: Efficacy on systemic infections after oral administration in mice was determined against […] HS-93. The series is classed as functional. The procedure, abridged: as §1
The subject of series [3] is Mus musculus. Description: Blood level after oral administration in mice (50 mg/kg) was determined by bioassay procedure and represent total activity present in the serum. The conditions noted are these: in vivo. The series is classed as ADME, organism-based. The procedure, abridged:
(§2)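 Single oral dose of 50 mg/kg to mice. Blood taken from groups of six mice at 0.5, 1, 2 and 4 h after dosing. Serum levels measured by disk agar diffusion bioassay with Bacillus subtilis ATCC 6633 on Seed Agar, plates incubated 18 h at 37 °C, giving total activity in serum. AUC 0-4 h expressed as μg/mL […].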

The subject of series [4] is Staphylococcus epidermidis. Briefly: Minimum inhibitory concentration (MIC) preventing growth of Staphylococcus epidermidis. The series is classed as functional.
In the next series the test system is Bacillus cereus. Briefly: Minimum inhibitory concentration (MIC) preventing growth of Bacillus cereus. The series is classed as functional.
The next series has as its system Enterobacter cloacae. Briefly: Minimum inhibitory concentration (MIC)preventing growth of Enterobacter cloacae. The series is classed as functional.
The subject of the next series is Enterococcus faecalis. Description: Minimum inhibitory concentration (MIC) preventing growth of Streptococcus faecalis ATCC 10541. The series is classed as functional.
Series [5] has as its system Escherichia coli. Briefly: Efficacy on systemic infections after oral administration in mice was determined against Escherichia coli HM-42. The series is classed as functional. The procedure, abridged: as §1
A further series deals with Morganella morganii. Description: Minimum inhibitory concentration (MIC) preventing growth of Morganella morganii. The series is classed as functional.
A further series deals with Klebsiella pneumoniae. Description: Minimum inhibitory concentration (MIC)preventing growth of Klebsiella pneumoniae. The series is classed as functional.
For series [6], the system named is Escherichia coli. Description: Minimum inhibitory concentration (MIC)preventing growth of Escherichia coli. The series is classed as functional.
Series [7] has as its system Pseudomonas aeruginosa. Briefly: Minimum inhibitory concentration (MIC)preventing growth of Pseudomonas aeruginosa. The series is classed as functional.
The test system of series [8] is Staphylococcus aureus. Briefly: Minimum inhibitory concentration (MIC) preventing growth of […]. The series is classed as functional.
Series [9] deals with Mus musculus. Description: Blood level after oral administration in mice (50 mg/kg) was determined (area under the concentration-time curve recorded at 0.5, 1, 2, and 4 hour after dosing). The series is classed as ADME, organism-based. Further details: dose 50 mg/kg, time < 4 hr, route oral. The conditions noted are these: in vivo. The procedure, abridged: as §2

Consider `CNC1CN(c2c(F)cc3c(=O)c(C(=O)O)cn(C4CC4)c3c2Cl)C1`, for which the MIC against Proteus vulgaris turned out to be 0.015 µg/mL (≈ 0.041 µM); against Bacillus subtilis, 0.015 µg/mL (≈ 0.041 µM); in series [4], 0.06 µg/mL (≈ 0.164 µM); in the series with Bacillus cereus, 0.12 µg/mL (≈ 0.328 µM); against Enterobacter cloacae, 0.015 µg/mL (≈ 0.041 µM); in the series with Enterococcus faecalis it was 0.25 µg/mL (≈ 0.683 µM). For the same compound, the minimum inhibitory concentration (MIC) was determined as 0.015 µg/mL (≈ 0.041 µM) in the series on Morganella morganii; 0.12 µg/mL (≈ 0.328 µM) against Klebsiella pneumoniae; 0.015 µg/mL (≈ 0.041 µM) in the series on Escherichia coli [6]; 0.25 µg/mL (≈ 0.683 µM) with Pseudomonas aeruginosa [7]; 0.06 µg/mL (≈ 0.164 µM) against Staphylococcus aureus [8]. For the same compound, the ED50 turned out to be 39 mg/kg in the series with Pseudomonas aeruginosa [1], 15.2 mg/kg with Staphylococcus aureus [2] and 2 mg/kg in the series with Escherichia coli [5]. The AUC with Mus musculus [3] is 4000 ng·h/mL.

On to `CC1(N)CN(c2c(F)cc3c(=O)c(C(=O)O)cn(C4CC4)c3c2Cl)C1`, for which the MIC turned out to be 0.12 µg/mL (≈ 0.328 µM) against Proteus vulgaris; 0.06 µg/mL (≈ 0.164 µM) against Bacillus subtilis; 0.06 µg/mL (≈ 0.164 µM) in [4]; 0.06 µg/mL (≈ 0.164 µM) against Bacillus cereus; 0.03 µg/mL (≈ 0.082 µM) in the series on Enterobacter cloacae; 0.25 µg/mL (≈ 0.683 µM) against Enterococcus faecalis. For the same compound, the MIC in the series on Morganella morganii was 0.03 µg/mL (≈ 0.082 µM); against Klebsiella pneumoniae, 0.03 µg/mL (≈ 0.082 µM); against Escherichia coli [6], 0.03 µg/mL (≈ 0.082 µM); in the series with Pseudomonas aeruginosa [7], 0.25 µg/mL (≈ 0.683 µM); against Staphylococcus aureus [8], 0.06 µg/mL (≈ 0.164 µM). The ED50 stood at 59.8 mg/kg in the series on Pseudomonas aeruginosa [1], 4.1 mg/kg in the series with Staphylococcus aureus [2] and 2 mg/kg in the series with Escherichia coli [5]. This compound also displayed an AUC with Mus musculus [3] of 2800 ng·h/mL.

With `CC1(N)CN(c2nc3c(cc2F)c(=O)c(C(=O)O)cn3C(C)(C)C)C1`, the minimal inhibitory concentration (MIC) against Proteus vulgaris came to 0.25 µg/mL (≈ 0.718 µM); in the series on Bacillus subtilis it was 0.015 µg/mL (≈ 0.0431 µM); in [4] it was 0.12 µg/mL (≈ 0.344 µM); against Bacillus cereus it was 0.12 µg/mL (≈ 0.344 µM); against Enterobacter cloacae it was 0.12 µg/mL (≈ 0.344 µM); against Enterococcus faecalis, 1 µg/mL (≈ 2.87 µM). Also, the minimal inhibitory concentration (MIC) against Morganella morganii came to 0.12 µg/mL (≈ 0.344 µM); in the series with Klebsiella pneumoniae it was 0.015 µg/mL (≈ 0.0431 µM); against Escherichia coli [6] it was 0.06 µg/mL (≈ 0.172 µM); in the series with Pseudomonas aeruginosa [7], 2 µg/mL (≈ 5.74 µM); with Staphylococcus aureus [8], 0.12 µg/mL (≈ 0.344 µM). This compound also returned an area under the curve (AUC) in the series on Mus musculus [3] of 11300 ng·h/mL.

On to `CC1(N)CN(c2nc3c(cc2F)c(=O)c(C(=O)O)cn3-c2ccc(F)cc2F)C1`, for which the MIC in the series on Proteus vulgaris came out at 0.5 µg/mL (≈ 1.24 µM); against Bacillus subtilis, 0.06 µg/mL (≈ 0.148 µM); in series [4] it was 0.12 µg/mL (≈ 0.297 µM); in the series on Bacillus cereus, 0.12 µg/mL (≈ 0.297 µM); with Enterobacter cloacae, 0.12 µg/mL (≈ 0.297 µM); against Enterococcus faecalis, 0.5 µg/mL (≈ 1.24 µM). In addition, the MIC against Morganella morganii was 0.25 µg/mL (≈ 0.618 µM); in the series on Klebsiella pneumoniae, 0.06 µg/mL (≈ 0.148 µM); in the series with Escherichia coli [6], 0.12 µg/mL (≈ 0.297 µM); in the series on Pseudomonas aeruginosa [7] it was 1 µg/mL (≈ 2.47 µM); in the series with Staphylococcus aureus [8], 0.12 µg/mL (≈ 0.297 µM). Further, the values for the ED50 with Pseudomonas aeruginosa [1], in the series with Staphylococcus aureus [2] and with Escherichia coli [5] were 108 mg/kg, 6.7 mg/kg and 3.1 mg/kg, respectively. Moreover, the AUC in the series with Mus musculus [3] came out at 46400 ng·h/mL.

`NC1CN(c2c(F)cc3c(=O)c(C(=O)O)cn(-c4ccc(F)cc4F)c3c2Cl)C1`: the MIC against Proteus vulgaris came out at 0.015 µg/mL (≈ 0.0354 µM); in the series with Bacillus subtilis it was 0.015 µg/mL (≈ 0.0354 µM); in series [4], 0.015 µg/mL (≈ 0.0354 µM); in the series on Bacillus cereus it was 0.015 µg/mL (≈ 0.0354 µM); against Enterobacter cloacae, 0.015 µg/mL (≈ 0.0354 µM); in the series on Enterococcus faecalis, 0.06 µg/mL (≈ 0.142 µM). In addition, the MIC was determined as 0.015 µg/mL (≈ 0.0354 µM) in the series with Morganella morganii; 0.015 µg/mL (≈ 0.0354 µM) with Klebsiella pneumoniae; 0.015 µg/mL (≈ 0.0354 µM) in the series with Escherichia coli [6]; 0.12 µg/mL (≈ 0.283 µM) in the series on Pseudomonas aeruginosa [7]; 0.015 µg/mL (≈ 0.0354 µM) against Staphylococcus aureus [8]. The ED50 with Pseudomonas aeruginosa [1] was found to be 55 mg/kg; with Staphylococcus aureus [2], 1.7 mg/kg; with Escherichia coli [5], 2.3 mg/kg. Moreover, the AUC in the series with Mus musculus [3] is 13000 ng·h/mL.

As to `CN(C)C1CN(c2cc3c(cc2F)c(=O)c(C(=O)O)cn3C2CC2)C1`, the MIC in the series with Proteus vulgaris turned out to be 0.12 µg/mL (≈ 0.347 µM); in the series on Bacillus subtilis, 0.015 µg/mL (≈ 0.0434 µM); in series [4] it was 0.12 µg/mL (≈ 0.347 µM); in the series on Bacillus cereus, 0.12 µg/mL (≈ 0.347 µM); with Enterobacter cloacae, 0.06 µg/mL (≈ 0.174 µM); with Enterococcus faecalis, 1 µg/mL (≈ 2.9 µM). In addition, the MIC against Morganella morganii came to 0.12 µg/mL (≈ 0.347 µM); against Klebsiella pneumoniae it was 0.015 µg/mL (≈ 0.0434 µM); in the series with Escherichia coli [6] it was 0.06 µg/mL (≈ 0.174 µM); against Pseudomonas aeruginosa [7], 2 µg/mL (≈ 5.79 µM); in the series on Staphylococcus aureus [8], 0.12 µg/mL (≈ 0.347 µM). Moreover, the ED50 was found to be 44.5 mg/kg in the series on Pseudomonas aeruginosa [1], 35.6 mg/kg in the series on Staphylococcus aureus [2] and 1.3 mg/kg with Escherichia coli [5]. In the series on Mus musculus [9], this compound registered an AUC of 10600 ng·h/mL.

Consider `CNC1(C)CN(c2cc3c(cc2F)c(=O)c(C(=O)O)cn3C(C)(C)C)C1`, for which the MIC in the series on Proteus vulgaris is 0.5 µg/mL (≈ 1.38 µM); against Bacillus subtilis it was 0.06 µg/mL (≈ 0.166 µM); in series [4], 0.25 µg/mL (≈ 0.692 µM); in the series with Bacillus cereus, 0.25 µg/mL (≈ 0.692 µM); in the series on Enterobacter cloacae it was 0.25 µg/mL (≈ 0.692 µM); with Enterococcus faecalis, 0.5 µg/mL (≈ 1.38 µM). The MIC came out at 0.5 µg/mL (≈ 1.38 µM) against Morganella morganii; 0.06 µg/mL (≈ 0.166 µM) with Klebsiella pneumoniae; 0.25 µg/mL (≈ 0.692 µM) in the series on Escherichia coli [6]; 4 µg/mL (≈ 11.1 µM) in the series with Pseudomonas aeruginosa [7]; 0.25 µg/mL (≈ 0.692 µM) in the series on Staphylococcus aureus [8]. Also, the AUC in the series on Mus musculus [3] is 4600 ng·h/mL.
